ChEMBL document CHEMBL1125592, “Calcium channel blocking and positive inotropic activities of ethyl 5-cyano-1,4-dihydro-6-methyl-2-[(phenylsulfonyl)methyl]-4-aryl-3- pyridine-carboxylate and analogues. Synthesis and structure-activity relationships” (J Med Chem, 1991)
Each block holds one compound with its values, some of them ahead of it. Active and inactive are the calls of the source. The rule behind the calls is not given here.

Experiments:
Rattus norvegicus [1] = species: Rattus norvegicus; assay: Compound was tested for its effect on coronary vasodilator in isolated rat hearts.; type: functional
Procedure, shortened: (§1)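 Coronary vasodilation and ventricular contractility measured in isolated Langendorff-perfused rat hearts. EC25 (concentration raising the parameter by 25%) given as mean ± SEM of four to six hearts.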

Rattus norvegicus [2] = species: Rattus norvegicus; assay: Compound was tested for its effect on ventricular cantractility in isolated rat hearts.; type: functional, Cardiac ventricle; procedure, shortened: as §1
Rattus norvegicus [3] = species: Rattus norvegicus; assay: Compound was tested for the cardiovascular activity in isolated rat heart. Value represents the concentration producing 25% increase in CF (cardiac flow); NA indicates not active; type: functional
Procedure, shortened: (§2)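 Isolated Langendorff-perfused rat heart. Coronary flow (CF), LV +dP/dtmax and heart rate recorded during exposure to test agent. Value is the concentration giving a 25% rise in CF or in LV +dP/dtmax, mean ± SE. At least two hearts per compound.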

Oryctolagus cuniculus [4] = species: Oryctolagus cuniculus; assay: Vasorelaxant effect at a concentration of 10e-10 M on rabbit aortic rings previously contracted with 1.0 uM Norepinephrine.; type: functional, Aorta
Procedure, shortened: (§3)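 They were then exposed to increasing concentrations of the test agent, and relaxation of the precontraction was recorded as calcium channel blocking activity.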

Oryctolagus cuniculus [5] = species: Oryctolagus cuniculus; assay: Vasorelaxant effect at a concentration of 10e-10 M on rabbit aortic rings previously contracted with 50 mM KCl.; type: functional, Aorta; procedure, shortened: as §3
Oryctolagus cuniculus [6] = species: Oryctolagus cuniculus; assay: Vasorelaxant effect at a concentration of 10e-5 M on rabbit aortic rings previously contracted with 1.0 uM Norepinephrine.; type: functional, Aorta; set-up: unit not given here
Procedure, shortened: (§4)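 Rabbit aortic rings precontracted with 50 mM KCl or 1.0 μM norepinephrine, then exposed to increasing concentrations of test agent. Relaxation recorded at each concentration.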

Oryctolagus cuniculus [7] = species: Oryctolagus cuniculus; assay: Vasorelaxant effect at a concentration of 10e-5 M on rabbit aortic rings previously contracted with 50 mM KCl.; type: functional, Aorta; set-up: unit not given here; procedure, shortened: as §4
Oryctolagus cuniculus [8] = species: Oryctolagus cuniculus; assay: Vasorelaxant effect at a concentration of 10e-6 M on rabbit aortic rings previously contracted with 1.0 uM Norepinephrine.; type: functional, Aorta; set-up: unit not given here; procedure, shortened: as §4
Oryctolagus cuniculus [9] = species: Oryctolagus cuniculus; assay: Vasorelaxant effect at a concentration of 10e-6 M on rabbit aortic rings previously contracted with 50 mM KCl.; type: functional, Aorta; set-up: unit not given here; procedure, shortened: as §4
Oryctolagus cuniculus [10] = species: Oryctolagus cuniculus; assay: Vasorelaxant effect at a concentration of 10e-7 M on rabbit aortic rings previously contracted with 1.0 uM Norepinephrine.; type: functional, Aorta; set-up: unit not given here; procedure, shortened: as §4
Oryctolagus cuniculus [11] = species: Oryctolagus cuniculus; assay: Vasorelaxant effect at a concentration of 10e-7 M on rabbit aortic rings previously contracted with 50 mM KCl.; type: functional, Aorta; set-up: unit not given here; procedure, shortened: as §4
Oryctolagus cuniculus [12] = species: Oryctolagus cuniculus; assay: Vasorelaxant effect at a concentration of 10e-8 M on rabbit aortic rings previously contracted with 1.0 uM Norepinephrine.; type: functional, Aorta; procedure, shortened: as §4
Oryctolagus cuniculus [13] = species: Oryctolagus cuniculus; assay: Vasorelaxant effect at a concentration of 10e-8 M on rabbit aortic rings previously contracted with 50 mM KCl.; type: functional, Aorta; procedure, shortened: as §4
Oryctolagus cuniculus [14] = species: Oryctolagus cuniculus; assay: Vasorelaxant effect at a concentration of 10e-9 M on rabbit aortic rings previously contracted with 1.0 uM Norepinephrine.; type: functional, Aorta; procedure, shortened: as §4
Oryctolagus cuniculus [15] = species: Oryctolagus cuniculus; assay: Vasorelaxant effect at a concentration of 10e-9 M on rabbit aortic rings previously contracted with 50 mM KCl.; type: functional, Aorta; procedure, shortened: as §4
[16] = molecular target: Voltage-gated L-type calcium channel (Rattus norvegicus, UniProt P22002+Q02485+P27732); assay: Affinity to bind dihydropyridine receptor (DHP receptor) by inhibiting the radioligand [3H]nitrendipine; type: protein assay
Procedure, shortened: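 [3H]nitrendipine displacement, rat brain cortical membranes. Each compound first screened at 1000 nM; if inhibition exceeded 40%, a four- to seven-point curve with unlabeled compound was run. IC50 generally mean of two experiments, each in triplicate. ">1000 nM" means under 40% inhibition of control binding at 1000 nM.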

Rattus norvegicus [17] = species: Rattus norvegicus; assay: Cardiovascular activity in isolated rat heart, concentration producing 25% increase in CF (cardiac flow).; type: functional; procedure, shortened: as §2
Rattus norvegicus [18] = species: Rattus norvegicus; assay: Cardiovascular activity in isolated rat heart, concentration producing 25% increase in LV + dP/dtmax.; type: functional; procedure, shortened: as §2
Oryctolagus cuniculus [19] = species: Oryctolagus cuniculus; assay: Vasorelaxant effect at a concentration of 10e-4 M on rabbit aortic rings previously contracted with 1.0 uM Norepinephrine.; type: functional, Aorta; set-up: unit not given here; procedure, shortened: as §4
Oryctolagus cuniculus [20] = species: Oryctolagus cuniculus; assay: Vasorelaxant effect at a concentration of 10e-4 M on rabbit aortic rings previously contracted with 50 mM KCl.; type: functional, Aorta; set-up: unit not given here; procedure, shortened: as §4
Rattus norvegicus [21] = species: Rattus norvegicus; assay: Compound was tested for the cardiovascular activity in isolated rat heart. Value represents the concentration producing 25% increase in LV + dP/dtmax; NA indicates not active; type: functional; procedure, shortened: as §2

SMILES: CCOC(=O)C1=C(CS(=O)(=O)c2ccncc2)NC(C)=C(C#N)C1c1ccccc1C(F)(F)F (stereo in doubt; 54B)
EC25 (Rattus norvegicus [1]): 1622 nM | EC25 (Rattus norvegicus [2]): 888 nM

SMILES: CCOC(=O)C1=C(C[S+]([O-])c2ccccc2)NC(C)=C(C#N)C1c1ccccc1C(F)(F)F (stereo in doubt; 29a)
EC25 (Rattus norvegicus [3]): inactive

SMILES: COC(=O)C1=C(C)NC(C)=C(C(=O)OC)C1c1ccccc1[N+](=O)[O-] [NIFEDIPINE]
Vasorelaxant effect (Oryctolagus cuniculus [4]): -1 | Vasorelaxant effect (Oryctolagus cuniculus [5]): -3.1 | Vasorelaxant effect (Oryctolagus cuniculus [6]): 6.1 | Vasorelaxant effect (Oryctolagus cuniculus [7]): 92.6 | Vasorelaxant effect (Oryctolagus cuniculus [8]): 3.5 | Vasorelaxant effect (Oryctolagus cuniculus [9]): 89.4 | Vasorelaxant effect (Oryctolagus cuniculus [10]): 1 | Vasorelaxant effect (Oryctolagus cuniculus [11]): 65.8 | Vasorelaxant effect (Oryctolagus cuniculus [12]): -1.1 | Vasorelaxant effect (Oryctolagus cuniculus [13]): 24.7 | Vasorelaxant effect (Oryctolagus cuniculus [14]): -1.2 | Vasorelaxant effect (Oryctolagus cuniculus [15]): -1.7

IC50 [16]: 580 nM
SMILES: C=CCO/C(O)=C1\C(CS(=O)(=O)c2ccccc2)=NC(C)=C(C#N)C1c1ccccc1C(F)(F)F (stereo not given)
EC25 (Rattus norvegicus [17]): <100 nM | EC25 (Rattus norvegicus [18]): 300 nM

IC50 [16]: > 1000 nM
SMILES: CCO/C(O)=C1\C(C[S+]([O-])c2ccccc2Cl)=NC(C)=C(C#N)C1c1ccccc1C(F)(F)F (stereo not given)
EC25 (Rattus norvegicus [17]): 260 nM | EC25 (Rattus norvegicus [18]): 200 nM

IC50 [16]: > 1000 nM
SMILES: CCO/C(O)=C1\C(C[S+]([O-])c2ccccc2F)=NC(C)=C(C#N)C1c1ccccc1C(F)(F)F (stereo not given)
EC25 (Rattus norvegicus [17]): 360 nM | EC25 (Rattus norvegicus [18]): 930 nM

IC50 [16]: 480 nM
SMILES: CCO/C(O)=C1\C(CS(=O)(=O)c2ccccc2)=NC(C)=C(C#N)C1c1ccccc1 (stereo not given)
Vasorelaxant effect (Oryctolagus cuniculus [19]): 6 | Vasorelaxant effect (Oryctolagus cuniculus [20]): 54 | Vasorelaxant effect (Oryctolagus cuniculus [6]): 0 | Vasorelaxant effect (Oryctolagus cuniculus [7]): 26 | Vasorelaxant effect (Oryctolagus cuniculus [8]): 1 | Vasorelaxant effect (Oryctolagus cuniculus [9]): 1 | Vasorelaxant effect (Oryctolagus cuniculus [10]): 0 | Vasorelaxant effect (Oryctolagus cuniculus [11]): 4 | EC25 (Rattus norvegicus [3]): inactive | EC25 (Rattus norvegicus [18]): 960 nM

IC50 [16]: 2800 nM
SMILES: CCOC(=O)C1=C(C[S+]([O-])c2ccccc2)NC(C)=C(C#N)C1c1ccccc1C(F)(F)F (stereo in doubt; 29b)
EC25 (Rattus norvegicus [17]): 1300 nM | EC25 (Rattus norvegicus [18]): 170 nM

IC50 [16]: > 1000 nM
SMILES: CCO/C(O)=C1\C(CS(=O)(=O)c2ccccc2)=NC(C)=C(C#N)C1C1CCCCC1 (stereo not given)
EC25 (Rattus norvegicus [17]): 520 nM | EC25 (Rattus norvegicus [18]): 1090 nM

IC50 [16]: 250 nM
SMILES: CC1=C(C#N)C(c2ccccc2C(F)(F)F)/C(=C(\O)OC(C)C)C(CSc2ccccc2)=N1 (stereo not given)
Vasorelaxant effect (Oryctolagus cuniculus [19]): 9 | Vasorelaxant effect (Oryctolagus cuniculus [20]): 74 | Vasorelaxant effect (Oryctolagus cuniculus [6]): 8 | Vasorelaxant effect (Oryctolagus cuniculus [7]): 30 | Vasorelaxant effect (Oryctolagus cuniculus [8]): -2 | Vasorelaxant effect (Oryctolagus cuniculus [9]): 2 | Vasorelaxant effect (Oryctolagus cuniculus [10]): -1 | Vasorelaxant effect (Oryctolagus cuniculus [11]): 0

IC50 [16]: 1200 nM
SMILES: CCO/C(O)=C1\C(C[S+]([O-])c2ccc(OC)cc2)=NC(C)=C(C#N)C1c1ccccc1C(F)(F)F (stereo not given)
EC25 (Rattus norvegicus [17]): 300 nM | EC25 (Rattus norvegicus [21]): inactive

IC50 [16]: > 1000 nM
SMILES: CO/C(O)=C1\C(C[S+]([O-])c2ccccc2)=NC(C)=C(C#N)C1c1ccccc1C(F)(F)F (stereo not given)
EC25 (Rattus norvegicus [17]): 1480 nM | EC25 (Rattus norvegicus [18]): 260 nM

IC50 [16]: > 1000 nM
SMILES: CC1=C(C#N)C(c2ccccc2C(F)(F)F)/C(=C(\O)OCCN(C)Cc2ccccc2)C(C[S+]([O-])c2ccccc2)=N1 (stereo not given)
EC25 (Rattus norvegicus [17]): 420 nM | EC25 (Rattus norvegicus [18]): 120 nM

IC50 [16]: > 1000 nM
SMILES: CCO/C(O)=C1\C(CS(=O)(=O)c2ccccc2F)=NC(C)=C(C#N)C1c1ccccc1C(F)(F)F (stereo not given)
EC25 (Rattus norvegicus [17]): 90 nM | EC25 (Rattus norvegicus [18]): 390 nM

IC50 [16]: 109 nM
SMILES: CCO/C(O)=C1\C(CS(=O)(=O)c2ccc(OC)cc2)=NC(C)=C(C#N)C1c1ccccc1C(F)(F)F (stereo not given)
EC25 (Rattus norvegicus [17]): 300 nM | EC25 (Rattus norvegicus [18]): inactive
